Bioassay records as filed in PubChem BioAssay.
Rin1-Abl PPI inh = inhibitors of Rin1-Abl protein binding, primary screen, biochemical, TR-FRET; inhibition, % at 7.35 µM; 0.4% of 360,000 active; in the data active = inhibition above about 5%, passing the limit was not always enough
LEDGF integ inh = blockers of LEDGF/p75-dependent integrase strand transfer – biochemical, TR-FRET, high throughput, primary screen; 0.64% of 370,000 active; inhibition, % at 3.7 µM; AID 743269, 2014; TR-FRET IN-LEDGF/p75 DNA integration, Eu/Cy5; HIV-1 integrase (with human LEDGF/p75);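 active = inhibition above the screen-wide mean plus 3 SD, cut at about 13% in these data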;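 note: signal is the Cy5 over europium emission ratio at 671 and 618 nm; 0% = plate median of compound wells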
UHRF1 binding = UHRF1 methylated DNA binding inhibitors, primary screen, counter-screen for MBD2 inhibitor project, biochemical, TR-FRET, human UHRF1, single concentration; E3 ubiquitin-protein ligase UHRF1 (Homo sapiens), Q96T88; UHRF1 binding to methylated oligo; 0.75% of 370,000 active; inhibition, % at 4.4 µM; in the data active = inhibition above about 21%;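 note: UHRF1 SRA domain binding a hemimethylated CpG hairpin DNA probe; 0% = median of test compound wells and 100% = reference inhibitor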
Target sequence (Q96T88 whole entry, looked up, the tested form may be a part): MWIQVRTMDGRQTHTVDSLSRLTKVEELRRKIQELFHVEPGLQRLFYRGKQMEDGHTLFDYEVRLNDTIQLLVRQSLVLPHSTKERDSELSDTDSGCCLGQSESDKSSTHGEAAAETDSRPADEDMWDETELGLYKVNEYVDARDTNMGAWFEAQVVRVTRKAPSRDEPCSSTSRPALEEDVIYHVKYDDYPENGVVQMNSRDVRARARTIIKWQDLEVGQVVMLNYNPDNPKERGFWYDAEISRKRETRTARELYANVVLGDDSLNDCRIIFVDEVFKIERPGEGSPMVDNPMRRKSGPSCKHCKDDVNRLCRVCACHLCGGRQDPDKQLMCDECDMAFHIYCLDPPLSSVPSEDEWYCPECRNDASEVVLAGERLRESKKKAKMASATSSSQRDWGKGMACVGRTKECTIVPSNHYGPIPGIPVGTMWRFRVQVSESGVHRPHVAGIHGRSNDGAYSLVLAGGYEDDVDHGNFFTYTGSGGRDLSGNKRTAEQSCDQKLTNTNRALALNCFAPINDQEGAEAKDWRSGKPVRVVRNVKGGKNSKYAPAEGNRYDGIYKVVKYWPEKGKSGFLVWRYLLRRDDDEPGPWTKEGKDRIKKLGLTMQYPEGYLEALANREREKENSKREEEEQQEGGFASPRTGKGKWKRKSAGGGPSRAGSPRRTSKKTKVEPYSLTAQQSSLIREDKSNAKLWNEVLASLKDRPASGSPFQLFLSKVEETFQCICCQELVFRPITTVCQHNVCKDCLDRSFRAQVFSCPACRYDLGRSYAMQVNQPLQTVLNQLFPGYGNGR
MBD2 DNA inh = inhibitors of MBD2 binding to methylated DNA, primary screen, biochemical, TR-FRET, DNA-binding domain, human. AID 686964, 2013. 0.31% of 370,000 active. Methyl-CpG-binding domain protein 2 (Homo sapiens), Q9UBB5. inhibition, % at 4.4 µM. MBD2 binding to methylated oligonucleotide; in the data active = inhibition above about 13%
TDP2 absorb = human TDP2 enzyme inhibitors, primary screen, biochemical, epi absorbance, recombinant enzyme; AID 720702, 2013; 0.34% of 370,000 active; T5PNP hydrolysis, p-nitrophenol absorbance 415 nm; inhibition, % at 12.8 µM; Tyrosyl-DNA phosphodiesterase 2 (Homo sapiens), O95551;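 active = inhibition above the mean of all tested compounds plus 3 SD, set per campaign, cut at about 25% in these data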;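 note: 0% = DMSO with enzyme and 100% = buffer with substrate but no TDP2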
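Read-out basis: percent inhibition. System: recombinant human TDP2. Buffer or medium: Mg2+-containing Tris-HCl buffer, pH 7.5. Repeats: single replicate. Timing: reaction 2 h, 37 °C. Benchmarks: high control without enzyme, low control DMSO plus TDP2. Probe or stimulus: 5 mM T5PNP. Doses: 12.8 µM only. Measured by: epi absorbance of p-nitrophenol freed from T5PNP by hydrolysis.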
The depositor's hits bear a star; nt = no result shown. Most compounds without a hit are left out; they make up all but 1.9% or so of the library.

SMILES | Rin1-Abl PPI inh | LEDGF integ inh | UHRF1 binding | MBD2 DNA inh | TDP2 absorb
COc1ccccc1-c1ocnc1C(=O)Nc1ccc(N2CCOCC2)cc1N1CCOCC1 | -2 | -1 | 74* | -5 | -9
Cc1cc(C(=O)COC(=O)c2ccc(O)cc2)c(C)n1-c1ccccc1F | -2 | -1 | 21* | 12 | -13
COc1cccc(N2CCN(C(=O)CCn3nnc4ccccc43)CC2)c1 | nt | 4 | 1 | -2 | 1
COC(=O)C[C@@H]1CC[C@H]2[C@@H](COc3ccc(NC(=O)Nc4ccccc4)cc3C(=O)N2C)O1 | nt | 2 | -2 | -1 | -2
CN(C(=O)c1cccc(C#N)c1)c1nnc(-c2ccccn2)s1 | 5 | 0 | 22* | 6 | -7
C=CCN1C(=O)[C@@H](CC(=O)N2CCN(C(=O)C3CC3)CC2)[C@]2(C(=O)OC)CCCCC=C12 | nt | -1 | -3 | 1 | 9
CCCc1cc(=O)oc2c(C)c(OC3CCCCC3=O)ccc12 (configuration not stated) | -1 | -1 | 2 | 6 | 5
O=C(Nc1cccnc1)NC1CCCCC1 | 4 | 0 | 25* | 3 | -13
Cn1ccc(/C=N/N=C2/NC(=O)CS2)n1 | 3 | 2 | 37* | -6 | 6
Cn1cc(-c2cccc3[nH]cc(-c4ccccc4)c23)c2ccccc21 | nt | -4 | -2 | 0 | -3
Cc1cccc(NC(=O)CN2C(=O)N/C(=C/c3ccc(C)o3)C2=O)c1 | 2 | 4 | 88* | -1 | 9
CCOc1ccccc1/C=C/c1onc(C)c1S(=O)(=O)N1CCC(C(=O)N(CC)CC)CC1 | -1 | -1 | 16 | 13* | -6
O=C1NC(=O)C(CC(=O)N(Cc2cccs2)C2(C(=O)NC3CCCC3)CCCCC2)N1 (configuration not stated) | -1 | 3 | 23* | 5 | -1
CC1CCN(c2ccc(C(=O)O)cc2NS(=O)(=O)c2ccccc2)CC1 | nt | -1 | 1 | 2 | 2
C=CCn1c(SCC#N)nc2sc(CC)cc2c1=O | 3 | 3 | 28* | -2 | 8
O=C(Nc1ccccc1C(F)(F)F)OC1CCC12CCC(c1ccccc1)CC2 (configuration not stated) | nt | 0 | -3 | 4 | 6
O=C(C1=C(O)C(=O)N(CCOCCO)C1c1cccs1)c1cccs1 (configuration not stated) | -3 | 2 | 56* | 6 | 7
C=CCN(C(=O)[C@@H](CCCC)[C@@H](O)c1ccc(C(C)=O)cc1)c1ccccc1 | nt | 0 | -4 | -1 | -4
Cc1ccccc1N(C(=O)c1snc(C(N)=O)c1N)C(C(=O)NC1CCCCC1)c1ccc(O)cc1 (configuration not stated) | -1 | -1 | 50* | -6 | -7
O=C(Nc1nccs1)C1CCCN1S(=O)(=O)c1ccc(Cl)cc1 (configuration not stated) | -2 | -1 | 25* | 3 | 5
CCCC1CCC2(CC1)CCC2OC(=S)Nc1cccc(I)c1 (configuration not stated) | nt | 3 | -1 | -2 | 5
CC(C)OCCCn1c(=NC(=O)c2cccs2)c(C#N)cc2c(=O)n3ccccc3nc21 | -2 | 9 | 30* | 6 | -5
CCc1ccc(S(=O)(=O)/N=C2\C=C(Nc3ccc(C(=O)O)cc3)C(=O)c3ccccc32)cc1 | 3 | 29* | 8 | -6 | 72*
COc1ccc(N(C(=O)c2ccccc2)S(=O)(=O)c2cccs2)cc1 | 0 | -2 | -2 | -4 | -3
CCCCn1c(NC(=O)CC)c(C#N)c2nc3ccccc3nc21 | 0 | -6 | -2 | -1 | -3
SMILES | Rin1-Abl PPI inh | LEDGF integ inh | UHRF1 binding | MBD2 DNA inh | TDP2 absorb
Cc1ccc(-c2nc3c4ccccc4ccn3c2Cc2ccccc2)cc1 | -2 | 1 | 21* | 8 | 7
Cc1[nH]n(-c2ccccc2)c(=O)c1-c1ccccc1 | -2 | -1 | 0 | 1 | 8
CCCN(C(=O)c1cccc(-n2cccc2)c1)c1c(N)n(Cc2ccccc2)c(=O)[nH]c1=O | -1 | 3 | 26* | 10 | -2
COc1cc(C(=O)NC(=S)N(C)Cc2ccccc2)cc(OC)c1OC | 4 | 2 | -2 | 8 | 5
COc1ccc(NC(=O)NNC(=O)CCn2nc(C)c([N+](=O)[O-])c2C)cc1OC | nt | 0 | 1 | 0 | 1
CCOC(=O)CC[C@H]1CC[C@]2(CCCN(C3CCCCC3)C2)O1 | nt | -1 | 3 | -3 | 0
N#Cc1ccc(Cn2ccc3ccc(-c4ccc5ccn(C(=O)C6CCC6)c5c4)cc32)cc1 | nt | -2 | -1 | -3 | 9
COCCN1C(=O)C2=C(C1=O)C1N(C)c3ccccc3[C@@]13C[C@@H](CO)N(S(=O)(=O)c1ccc(OC)cc1)C3=N2 (some centres not stated) | nt | -2 | -2 | 1 | 3
CC(=O)Nc1ccc(S(=O)(=O)NCCSc2ccccn2)cc1 | -1 | 0 | 21* | 5 | 10
CC(=O)NC(c1cccs1)c1cc([N+](=O)[O-])c2cccnc2c1O (configuration not stated) | 17* | -1 | -11 | -18 | -12
C=CCN1C(=O)[C@H](CC(=O)N2CCOCC2)[C@@]2(C(=O)OCC)CCCC=C12 | nt | -1 | -2 | -6 | 5
O=C(Nc1ccccc1Br)C(=O)N1CCCC1 | -2 | 1 | 0 | -1 | 7
Cc1ccc(S(=O)(=O)/N=C2/C=C(Sc3ncn[nH]3)C(=O)c3ccccc32)cc1 | 17* | nt | nt | nt | nt
